The values that follow come from ChEMBL document CHEMBL1141391 (J Med Chem, 2007).

In one test the target is Tubulin (Homo sapiens) (UniProt P68371+Q9H4B7+P0DPH7+P68366+Q13509+Q71U36+P04350+Q3ZCM7+P07437+P68363+Q9BQE3+Q6PEY2+Q13885+Q9BVA1+Q9BUF5). The test can be described thus: Induction of GTP-tubulin polymerization. In kind it is protein-complex assay. A digest of the protocol:
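ED50 for induction of tubulin assembly, read by light scattering at 350 nm or by fluorescence in a 96-well format. GTP-tubulin was used unless otherwise stated. Some samples were run with GDP-tubulin and normalized to the GTP-tubulin scale. Some values are single determinations.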

For another test, the system named is PC-3. The experiment in a line: Cytotoxicity against PC3 cell line by MTT assay. Particulars: Homo sapiens. It is filed as cell-based.
The next test concerns A2780. The experiment in a line: Cytotoxicity against A2780 cell line. In kind it is cell-based. Particulars: Homo sapiens.

Usually IC50 stands for the point on the concentration scale where inhibition reaches its midpoint. A lower IC50 goes with higher potency. `C=CCCC(=O)O[C@@]12CO[C@@H]1C[C@H](O)[C@@]1(C)C(=O)[C@H](OC(C)=O)C3=C(C)[C@@H](OC(=O)[C@H](O)[C@@H](NC(=O)c4ccccc4)c4cccc(OCC=C)c4)C[C@@](O)([C@@H](OC(=O)c4ccccc4)[C@H]21)C3(C)C` showed an ED50 on Tubulin (Homo sapiens) of 1800 nM. The results for the IC50 in the test on PC-3 and in the test with A2780 were 2600 nM and 2520 nM, respectively.
Taken in the same sequence, the figures for `C=CC(=O)O[C@@]12CO[C@@H]1C[C@H](O)[C@@]1(C)C(=O)[C@H](OC(C)=O)C3=C(C)[C@@H](OC(=O)[C@H](O)[C@@H](NC(=O)c4ccccc4)c4ccccc4C=C)C[C@@](O)([C@@H](OC(=O)c4ccccc4)[C@H]21)C3(C)C` were 1400 nM, 275 nM and 1600 nM.
Compound `CC(=O)O[C@H]1C(=O)[C@@]2(C)[C@@H]3[C@H](OC(=O)c4ccccc4)[C@]4(O)C[C@H](OC(=O)[C@H](O)[C@@H](NC(=O)OC(C)(C)C)c5ccccc5CCCC(=O)O[C@]35CO[C@@H]5C[C@@H]2O)C(C)=C1C4(C)C` had an ED50 on Tubulin (Homo sapiens) of 180 nM. Besides, the 50% inhibitory concentration (IC50) came to 1.5 nM with PC-3 and 0.65 nM in the test with A2780.
`COc1cccc(C(=O)O[C@H]2[C@@H]3[C@]45CO[C@@H]4C[C@H](O)[C@@]3(C)C(=O)[C@H](OC(C)=O)C3=C(C)[C@H](C[C@]2(O)C3(C)C)OC(=O)[C@H](O)[C@@H](NC(=O)OC(C)(C)C)c2ccccc2/C=C/CC(=O)O5)c1` registered an ED50 on Tubulin (Homo sapiens) of 350 nM. The IC50 is 11 nM in the test on PC-3 and over 6 nM with A2780.
The compound `C=CCOc1cccc([C@H](NC(=O)c2ccccc2)[C@@H](O)C(=O)O[C@H]2C[C@@]3(O)[C@@H](OC(=O)c4ccccc4)[C@@H]4[C@]5(OC(=O)C=C)CO[C@@H]5C[C@H](O)[C@@]4(C)C(=O)[C@H](OC(C)=O)C(=C2C)C3(C)C)c1` registered an ED50 on Tubulin (Homo sapiens) of 1000 nM. The results for the IC50 in the test with PC-3 and in the test with A2780 were 550 nM and 1900 nM, respectively.
`COc1cccc(C(=O)O[C@H]2[C@@H]3[C@]45CO[C@@H]4C[C@H](O)[C@@]3(C)C(=O)[C@H](OC(C)=O)C3=C(C)[C@H](C[C@]2(O)C3(C)C)OC(=O)[C@H](O)[C@@H](NC(=O)OC(C)(C)C)c2ccccc2CCCC(=O)O5)c1` returned an ED50 on Tubulin (Homo sapiens) of 220 nM. For the same compound, the IC50 with PC-3 came to 1.3 nM; in the test with A2780 it was 0.49 nM.
The like results for `CC(=O)O[C@H]1C(=O)[C@@]2(C)[C@@H]3[C@H](OC(=O)c4ccccc4)[C@]4(O)C[C@H](OC(=O)[C@H](O)[C@@H](NC(=O)c5ccccc5)c5cccc(c5)CCCCC(=O)O[C@]35CO[C@@H]5C[C@@H]2O)C(C)=C1C4(C)C` were, in that order, 1400 nM, 570 nM and 8800 nM.
Taken in the same sequence, the figures for `CC(=O)O[C@H]1C(=O)[C@@]2(C)[C@@H]3[C@H](OC(=O)c4ccccc4)[C@]4(O)C[C@H](OC(=O)[C@H](O)[C@@H](NC(=O)c5ccccc5)c5ccccc5OCCCCCCC(=O)O[C@]35CO[C@@H]5C[C@@H]2O)C(C)=C1C4(C)C` were 850 nM, 390 nM and 2000 nM.
The like results for `CC(=O)O[C@H]1C(=O)[C@@]2(C)[C@@H]3[C@H](OC(=O)c4ccccc4)[C@]4(O)C[C@H](OC(=O)[C@H](O)[C@@H](NC(=O)c5ccccc5)c5ccccc5OCCCCC(=O)O[C@]35CO[C@@H]5C[C@@H]2O)C(C)=C1C4(C)C` were, in that order, 230 nM, 13 nM and 28 nM.
As for `C=CCCOc1ccccc1[C@H](NC(=O)c1ccccc1)[C@@H](O)C(=O)O[C@H]1C[C@@]2(O)[C@@H](OC(=O)c3ccccc3)[C@@H]3[C@]4(OC(=O)C=C)CO[C@@H]4C[C@H](O)[C@@]3(C)C(=O)[C@H](OC(C)=O)C(=C1C)C2(C)C`, on Tubulin (Homo sapiens), the ED50 was 2700 nM. Besides, the results for the IC50 in the test on PC-3 and in the test with A2780 were over 13200 nM and 19800 nM, respectively.
Turning to `COc1cccc(C(=O)O[C@H]2[C@@H]3[C@]45CO[C@@H]4C[C@H](O)[C@@]3(C)C(=O)[C@H](OC(C)=O)C3=C(C)[C@H](C[C@]2(O)C3(C)C)OC(=O)[C@H](O)[C@@H](NC(=O)c2ccccc2)c2ccccc2CCCC(=O)O5)c1`, the midpoint of inhibition in the test with A2780, the IC50, lay at 23.1 nM.
